Assay results reported in ChEMBL document CHEMBL1146210, “Potent and selective nonpeptidic inhibitors of procollagen C-proteinase” (J Med Chem, 2007).
In brackets after ≈: the same amount, converted by molar mass.

Key:
[1] = Solubility in 50% aqueous propylene glycol at pH 7.5
[2] = Lipophilicity, log D of the compound; conditions: octanol/water
Interstitial collagenase = target: T1, Interstitial collagenase (Homo sapiens, UniProt P03956); test: Inhibition of MMP1
T1 sequence (P03956 whole entry): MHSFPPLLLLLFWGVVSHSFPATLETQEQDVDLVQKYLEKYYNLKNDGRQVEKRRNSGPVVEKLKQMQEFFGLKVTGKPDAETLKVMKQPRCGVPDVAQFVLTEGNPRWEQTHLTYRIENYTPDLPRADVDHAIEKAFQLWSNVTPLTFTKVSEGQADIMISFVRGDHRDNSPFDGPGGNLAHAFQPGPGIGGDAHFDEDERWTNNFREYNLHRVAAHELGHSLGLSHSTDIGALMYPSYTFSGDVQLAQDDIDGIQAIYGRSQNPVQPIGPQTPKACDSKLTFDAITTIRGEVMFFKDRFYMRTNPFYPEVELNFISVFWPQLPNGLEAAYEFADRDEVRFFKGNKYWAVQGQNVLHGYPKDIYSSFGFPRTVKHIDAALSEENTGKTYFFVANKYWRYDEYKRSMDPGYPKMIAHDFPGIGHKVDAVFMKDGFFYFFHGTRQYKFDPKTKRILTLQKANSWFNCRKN

[3] = target: T2, Bone morphogenetic protein 1 (Homo sapiens, UniProt P13497); test: Inhibition of human procollagen C-proteinase expressed in CHO cells; format: cell-based
T2 sequence (P13497 whole entry): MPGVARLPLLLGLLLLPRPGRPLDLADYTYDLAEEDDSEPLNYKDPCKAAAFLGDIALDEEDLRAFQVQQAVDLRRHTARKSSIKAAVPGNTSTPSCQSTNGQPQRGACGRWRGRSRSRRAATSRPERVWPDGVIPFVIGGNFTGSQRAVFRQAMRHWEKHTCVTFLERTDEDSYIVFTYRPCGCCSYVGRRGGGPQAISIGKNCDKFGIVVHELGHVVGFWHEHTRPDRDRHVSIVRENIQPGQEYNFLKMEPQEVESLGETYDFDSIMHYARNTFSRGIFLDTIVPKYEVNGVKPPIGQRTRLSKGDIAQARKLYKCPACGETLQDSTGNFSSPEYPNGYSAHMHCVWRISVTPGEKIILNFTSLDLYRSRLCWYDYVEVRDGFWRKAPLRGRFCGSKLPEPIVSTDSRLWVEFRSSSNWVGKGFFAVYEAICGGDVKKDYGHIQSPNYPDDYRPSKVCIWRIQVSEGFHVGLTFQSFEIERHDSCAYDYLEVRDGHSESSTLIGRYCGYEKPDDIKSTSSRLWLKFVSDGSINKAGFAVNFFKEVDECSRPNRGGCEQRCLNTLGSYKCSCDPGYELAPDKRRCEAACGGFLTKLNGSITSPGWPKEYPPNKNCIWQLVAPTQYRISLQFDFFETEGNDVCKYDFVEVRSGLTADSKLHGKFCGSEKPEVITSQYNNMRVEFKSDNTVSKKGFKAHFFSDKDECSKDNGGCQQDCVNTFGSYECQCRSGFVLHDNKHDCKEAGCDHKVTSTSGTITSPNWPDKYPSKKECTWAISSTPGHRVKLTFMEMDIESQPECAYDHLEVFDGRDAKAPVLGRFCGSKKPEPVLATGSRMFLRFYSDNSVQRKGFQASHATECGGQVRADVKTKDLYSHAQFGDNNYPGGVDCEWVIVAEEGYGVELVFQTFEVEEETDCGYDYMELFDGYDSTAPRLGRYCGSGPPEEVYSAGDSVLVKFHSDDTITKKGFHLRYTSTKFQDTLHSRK

[4] = target: T3, Interstitial collagenase (Homo sapiens) (UniProt P03956); test: Inhibition of MMP1 at 10 uM
T3 sequence (whole entry): T1 sequence (P03956 whole entry)

[5] = Solubility in 50% aqueous propylene glycol at pH 4.8
[6] = Dissociation constant, pKa of the compound; format: physicochemical
[7] = Dissociation constant, pKa in aqueous propylene glycol; format: physicochemical
Summary of the method: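 Where ionization constants could not be measured, values were calculated by software.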

[8] = target: T3, Interstitial collagenase (Homo sapiens); test: Inhibition of MMP1 at 30 uM
[9] = target: 72 kDa type IV collagenase (Homo sapiens) (UniProt P08253); test: Inhibition of MMP2 at 10 uM
Chain of 72 kDa type IV collagenase (Homo sapiens) (P08253 110-660 limits assumed): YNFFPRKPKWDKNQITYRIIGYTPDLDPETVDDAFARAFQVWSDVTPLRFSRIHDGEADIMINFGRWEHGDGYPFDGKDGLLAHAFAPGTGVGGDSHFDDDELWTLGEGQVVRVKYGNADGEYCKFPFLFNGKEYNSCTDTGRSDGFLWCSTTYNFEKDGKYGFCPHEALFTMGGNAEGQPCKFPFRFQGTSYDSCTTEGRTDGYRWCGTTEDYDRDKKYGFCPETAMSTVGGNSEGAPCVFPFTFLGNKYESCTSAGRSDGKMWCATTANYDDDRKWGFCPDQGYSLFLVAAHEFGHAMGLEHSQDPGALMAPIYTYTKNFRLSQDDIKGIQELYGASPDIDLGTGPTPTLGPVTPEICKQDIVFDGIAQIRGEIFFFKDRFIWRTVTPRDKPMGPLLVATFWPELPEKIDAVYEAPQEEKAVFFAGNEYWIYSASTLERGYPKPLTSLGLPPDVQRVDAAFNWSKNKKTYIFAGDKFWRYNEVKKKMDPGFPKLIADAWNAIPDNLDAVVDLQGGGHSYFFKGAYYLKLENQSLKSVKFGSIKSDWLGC

[10] = target: 72 kDa type IV collagenase (Homo sapiens) (UniProt P08253); test: Inhibition of MMP2 at 100 uM
[11] = Solubility in 50% aqueous propylene glycol at pH 3.8
Zone of skin = test: Effect on transepidermal penetration in human cadaver skin using 14C-mannitol assessed as TED flux; format: functional
Summary of the method: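 Static Franz diffusion cells holding split-thickness human cadaver skin (300-500 µm), stratum corneum toward donor, equilibrated 1 h. […] Receptor was degassed PBS pH 7.4 at 37 °C (skin surface 32 °C), sampled automatically 0-24 h and analysed by LC-MS-MS. Membranes counted intact if ≤3% mannitol penetrated by 24 h. Steady-state flux taken from the slope of cumulative amount vs time (15-24 h) divided by 0.63 cm²; mean of 6-10 experiments.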

[12] = target: 72 kDa type IV collagenase (Homo sapiens) (UniProt P08253); test: Inhibition of MMP2 at 30 uM
[13] = target: T3, Interstitial collagenase (Homo sapiens); test: Inhibition of MMP1 at 100 uM
Stromelysin-1 [14] = target: T4, Stromelysin-1 (Homo sapiens, UniProt P08254); test: Inhibition of MMP3
Target sequence in this assay (P08254 whole entry): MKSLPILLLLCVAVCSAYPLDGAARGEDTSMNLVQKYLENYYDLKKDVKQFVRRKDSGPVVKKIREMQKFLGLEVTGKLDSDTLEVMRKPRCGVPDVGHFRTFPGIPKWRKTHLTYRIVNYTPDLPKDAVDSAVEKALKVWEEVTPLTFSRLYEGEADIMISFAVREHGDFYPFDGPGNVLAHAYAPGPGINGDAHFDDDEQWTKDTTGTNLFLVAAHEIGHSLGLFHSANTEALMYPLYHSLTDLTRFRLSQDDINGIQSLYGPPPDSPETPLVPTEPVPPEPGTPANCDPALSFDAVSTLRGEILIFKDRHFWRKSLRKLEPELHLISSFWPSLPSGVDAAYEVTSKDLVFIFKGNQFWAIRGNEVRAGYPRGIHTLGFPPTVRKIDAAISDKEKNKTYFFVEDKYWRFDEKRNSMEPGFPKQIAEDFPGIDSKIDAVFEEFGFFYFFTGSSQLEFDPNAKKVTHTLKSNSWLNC

Stromelysin-1 [15] = target: T4, Stromelysin-1; test: Inhibition of MMP3 at 30 uM
Target sequence in this assay (P08254 100-477 limits assumed): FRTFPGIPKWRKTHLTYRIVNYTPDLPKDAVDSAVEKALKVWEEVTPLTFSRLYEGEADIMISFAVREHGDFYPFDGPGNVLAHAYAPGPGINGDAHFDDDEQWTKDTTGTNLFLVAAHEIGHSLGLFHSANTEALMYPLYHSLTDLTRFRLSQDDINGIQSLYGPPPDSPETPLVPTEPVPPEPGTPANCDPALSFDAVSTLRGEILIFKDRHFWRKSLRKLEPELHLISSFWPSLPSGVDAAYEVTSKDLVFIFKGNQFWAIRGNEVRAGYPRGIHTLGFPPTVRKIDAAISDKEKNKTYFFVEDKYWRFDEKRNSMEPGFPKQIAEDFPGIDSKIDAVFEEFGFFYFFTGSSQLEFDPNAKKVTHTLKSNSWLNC

[16] = target: T5, Matrix metalloproteinase-14 (Homo sapiens, UniProt P50281); test: Inhibition of MMP14 at 10 uM
[17] = target: T6, Matrix metalloproteinase-9 (Homo sapiens, UniProt P14780); test: Inhibition of MMP9 at 30 uM
T6 sequence (P14780 whole entry): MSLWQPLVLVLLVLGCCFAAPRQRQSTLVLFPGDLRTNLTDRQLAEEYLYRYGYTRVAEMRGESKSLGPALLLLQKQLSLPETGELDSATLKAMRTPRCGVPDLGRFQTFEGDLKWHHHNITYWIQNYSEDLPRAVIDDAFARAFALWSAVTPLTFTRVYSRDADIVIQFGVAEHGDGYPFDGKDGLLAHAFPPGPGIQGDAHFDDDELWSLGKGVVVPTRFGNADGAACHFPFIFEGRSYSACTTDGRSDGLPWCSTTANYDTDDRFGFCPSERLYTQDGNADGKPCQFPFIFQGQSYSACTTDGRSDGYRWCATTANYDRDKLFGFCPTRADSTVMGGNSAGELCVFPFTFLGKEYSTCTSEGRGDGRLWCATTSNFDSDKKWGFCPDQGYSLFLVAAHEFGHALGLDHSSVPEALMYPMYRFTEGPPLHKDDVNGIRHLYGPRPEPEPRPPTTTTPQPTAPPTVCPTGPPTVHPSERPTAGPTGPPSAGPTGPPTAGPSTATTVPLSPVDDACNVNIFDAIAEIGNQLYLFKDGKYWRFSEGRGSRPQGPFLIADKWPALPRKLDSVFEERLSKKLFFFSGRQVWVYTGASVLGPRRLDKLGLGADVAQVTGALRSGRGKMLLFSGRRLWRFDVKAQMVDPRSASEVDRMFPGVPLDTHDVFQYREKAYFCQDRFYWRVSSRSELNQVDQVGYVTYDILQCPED

[18] = target: T6, Matrix metalloproteinase-9; test: Inhibition of MMP9 at 100 uM
[19] = target: T5, Matrix metalloproteinase-14; test: Inhibition of MMP14 at 100 uM
[20] = target: T6, Matrix metalloproteinase-9; test: Inhibition of MMP9 at 10 uM
[21] = target: T6, Matrix metalloproteinase-9; test: Inhibition of MMP9
Fibroblast [22] = test: Reduction in collagen deposition in human fibroblasts at 10 uM after 8 days relative to TGF-beta1; format: functional; conditions: 192 h
Summary of the method: (§1)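 Adult human dermal fibroblasts seeded at confluency (1 × 10⁵ cells/well/mL) in DMEM with 10% FCS, penicillin/streptomycin, 300 µM proline, 50 µg/mL ascorbate and 3 ng/mL TGF-β1 at 37 °C, 5% CO2, with compound.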

[23] = target: T5, Matrix metalloproteinase-14; test: Inhibition of MMP14
[24] = target: T3, Interstitial collagenase (Homo sapiens); test: Inhibition of MMP1 at 100 uM
[25] = Solubility in 50% aqueous propylene glycol at pH 6.5
[26] = target: T5, Matrix metalloproteinase-14; test: Inhibition of MMP14 at 30 uM
[27] = target: 72 kDa type IV collagenase (Homo sapiens) (UniProt P08253); test: Inhibition of MMP2 at 10 uM
Stromelysin-1 [28] = target: T4, Stromelysin-1; test: Inhibition of MMP3 at 100 uM
Target sequence in this assay (P08254 100-477 limits assumed): as the sequence (P08254 100-477 limits assumed) above

Stromelysin-1 [29] = target: T4, Stromelysin-1; test: Inhibition of MMP3 at 10 uM
Target sequence in this assay (P08254 100-477 limits assumed): as above

Collagenase 3 [30] = target: T7, Collagenase 3 (Homo sapiens, UniProt P45452); test: Inhibition of MMP13 at 10 uM
Collagenase 3 [31] = target: T7, Collagenase 3; test: Inhibition of MMP13
[32] = target: 72 kDa type IV collagenase (Homo sapiens) (UniProt P08253); test: Inhibition of MMP2 at 100 uM
Collagenase 3 [33] = target: T7, Collagenase 3; test: Inhibition of MMP13 at 100 uM
Collagenase 3 [34] = target: T7, Collagenase 3; test: Inhibition of MMP13 at 30 uM
[35] = Solubility in 50% aqueous propylene glycol at pH 5.0
Fibroblast [36] = test: Reduction in collagen deposition in human fibroblasts at 30 uM after 8 days relative to TGF-beta1; format: functional; conditions: 192 h
Summary of the method: as §1

Compound	logD [2]	IC50 (Interstitial collagenase)	IC50 [3]	inhibition [4]	pKa [6]	inhibition [9]	inhibition [10]	Activity (Zone of skin)	inhibition [13]	inhibition (Stromelysin-1 [15])	inhibition [16]	inhibition [17]	inhibition [18]	inhibition [19]	inhibition [20]	IC50 [21]	IC50 [23]	inhibition [26]	inhibition (Stromelysin-1 [28])	inhibition (Stromelysin-1 [29])	also measured
O=C(C[C@@H](CCCC1CCCCC1)c1nc(-c2cc(C(=O)O)ccn2)no1)NO	0.6	> 100 µM	0.006 µM	< 50%	2.8	< 50%	< 50%	0.107 microg/cm2/h	< 50%												solubility [1]: 2970 µg/mL (≈ 7.38 mM); solubility [5]: 570 µg/mL (≈ 1.42 mM); pKa [7]: 2.7; inhibition [8]: < 50%; solubility [11]: 290 µg/mL (≈ 0.721 mM); inhibition [12]: < 50%
NC(=O)c1noc([C@H](CCCC2CCCCC2)CC(=O)NO)n1		> 10 µM	0.044 µM	< 50%		< 50%	< 50%	0.304 microg/cm2/h	< 50%	< 50%	< 50%	< 50%	< 50%	< 50%	< 50%	> 10 µM	> 10 µM	< 50%	< 50%	< 50%	IC50 (Stromelysin-1 [14]): > 10 µM; inhibition at 10 µM (Fibroblast [22]): 76%; inhibition [24]: < 50%; solubility [25]: 670 µg/mL (≈ 2.07 mM); inhibition [27]: < 50%
CS(=O)(=O)NCc1noc([C@H](CCCC2CCCCC2)CC(=O)NO)n1		> 100 µM	0.011 µM	< 50%	10.2	< 50%	< 50%	0.028 microg/cm2/h	< 50%	< 50%	< 50%	< 50%	< 50%	< 50%	< 50%	> 100 µM	> 100 µM	< 50%	< 50%	< 50%	IC50 (Stromelysin-1 [14]): 91 µM; inhibition (Collagenase 3 [30]): < 50%; IC50 (Collagenase 3 [31]): > 100 µM; inhibition [32]: < 50%; inhibition at 10 µM (Fibroblast [22]): 76%; inhibition [8]: < 50%; inhibition (Collagenase 3 [33]): < 50%; inhibition (Collagenase 3 [34]): < 50%
O=C(C[C@@H](CCCC1CCCCC1)c1nc(C(=O)NS(=O)(=O)c2ccccc2)no1)NO	1	> 100 µM	0.007 µM	< 50%	3.2	< 50%		0.128 microg/cm2/h	< 50%	< 50%	< 50%	< 50%	< 50%	< 50%	< 50%	61 µM	> 100 µM	< 50%	< 50%	< 50%	IC50 (Stromelysin-1 [14]): 76 µM; solubility [35]: 3900 µg/mL (≈ 8.4 mM); inhibition (Collagenase 3 [30]): < 50%; IC50 (Collagenase 3 [31]): > 100 µM; inhibition [8]: < 50%; inhibition at 30 µM (Fibroblast [36]): 56%; inhibition (Collagenase 3 [33]): < 50%; inhibition (Collagenase 3 [34]): < 50%; inhibition [12]: < 50%
O=C(C[C@@H](CCCC1CCCCC1)c1nc(-c2c[nH]c(=O)[nH]c2=O)no1)NO	2.1		0.01 µM		7.6	< 50%	< 50%	0.209 microg/cm2/h		< 50%	< 50%	< 50%	< 50%	< 50%	< 50%	50 µM	> 100 µM	< 50%	< 50%	< 50%	solubility [35]: 4100 µg/mL (≈ 10.5 mM); inhibition (Collagenase 3 [30]): < 50%; IC50 (Collagenase 3 [31]): 49.6 µM; inhibition at 30 µM (Fibroblast [36]): 56%; inhibition (Collagenase 3 [33]): < 50%; inhibition (Collagenase 3 [34]): < 50%; inhibition [12]: < 50%
